Results gathered from unrelated publications.
Each line is one published result; the experiments were not run side by side.
Target: Homeodomain-interacting protein kinase 4 (HIPK4, Homo sapiens, UniProt Q8NE63)
One construct used (Q8NE63 1-616): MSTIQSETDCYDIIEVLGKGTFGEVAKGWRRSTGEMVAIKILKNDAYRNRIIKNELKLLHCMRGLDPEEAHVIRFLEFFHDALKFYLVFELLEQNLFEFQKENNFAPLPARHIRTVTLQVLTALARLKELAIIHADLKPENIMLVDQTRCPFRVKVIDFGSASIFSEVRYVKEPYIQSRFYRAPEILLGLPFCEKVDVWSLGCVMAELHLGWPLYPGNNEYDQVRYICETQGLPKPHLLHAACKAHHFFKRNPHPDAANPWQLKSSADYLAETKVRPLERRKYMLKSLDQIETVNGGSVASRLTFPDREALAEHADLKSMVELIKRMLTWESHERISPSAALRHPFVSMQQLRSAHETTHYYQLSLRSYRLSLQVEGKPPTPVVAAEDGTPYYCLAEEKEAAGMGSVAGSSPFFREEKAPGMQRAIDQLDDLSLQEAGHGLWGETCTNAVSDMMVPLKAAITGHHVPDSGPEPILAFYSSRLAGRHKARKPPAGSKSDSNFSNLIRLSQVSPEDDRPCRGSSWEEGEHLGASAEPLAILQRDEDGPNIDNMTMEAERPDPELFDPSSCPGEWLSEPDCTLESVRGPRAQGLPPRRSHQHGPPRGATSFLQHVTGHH

| SMILES | assay | conditions | remaining binding |
| --- | --- | --- | --- |
| O=C(O)[C@H]1[C@H](Cn2nnc3ccccc3c2=O)CC[C@@H]1C(=O)c1ccc(OCCC2CCOCC2)cc1 | cell-free assay, competition with immobilised ligand | 1 µM | 100% |
| O=C(c1ccc(Nc2nccc(-c3cc4ccccc4s3)n2)cc1)N1CCC(N2CCCC2)CC1 | binding, competition with immobilised ligand | 1 µM | 4.1% |
| N[C@H]1CCN(c2nccc(-c3cnn4ncccc34)n2)C1 | binding | 1 µM | 33% |
| c1cncc(-c2cccc(Nc3nccc(NC4CCCCC4)n3)c2)c1 | binding, competition with immobilised ligand | 10 µM | 22% |
| Cc1cnc(Nc2ccc(C(=O)N3CCC(N4CCCC4)CC3)cc2)nc1-c1cc2ccccc2s1 | binding, competition with immobilised ligand | 1 µM | 1.3% |
| CNC(=O)[C@@H]1CC[C@@H](n2c(-c3ccc4cnccc4c3)nc3ccc(C(=O)NCc4cccc(C(N)=O)c4)cc32)C1 | binding, competition with immobilised ligand | 1 µM | 100% |
| O=c1nc(-c2ccccn2)sc2ccccc12 | binding, competition with immobilised ligand | 1 µM | 85% |
| CN(C)c1nccc(-c2cnn3ncccc23)n1 | binding | 1 µM | 75% |
| Cc1c[nH]c2nccc(Oc3c(F)cc(Nc4cc(Cl)nc(N)n4)cc3F)c12 | cell-free assay, competition with immobilised ligand | 0.1 µM | 100% |
| CN(c1nccc(-c2cnn3ncccc23)n1)C1CC1 | binding | 1 µM | 99% |
| O=C(Nc1c[nH]nc1C(=O)NC1CCNCC1)c1cc(F)cc(F)c1 | binding, competition with immobilised ligand | 1 µM | 59% |
| CN(C)CC#Cc1ccc(OCCCc2sc(N3CCc4cccc(C(=O)Nc5nc6ccccc6s5)c4C3)nc2C(=O)O)c(F)c1 | cell-free assay, competition with immobilised ligand | 1 µM | 100% |
| c1cnn2ncc(-c3ccnc(N4CCC45COC5)n3)c2c1 | binding | 1 µM | 87% |
| FC(F)(F)Oc1cccc(-c2cnc3ccc(-c4ccncc4)nn23)c1 | cell-free assay, competition with immobilised ligand | 5 µM | 5.2% |
| CN(CCCC(F)(F)F)c1nccc(-c2cnn3ncccc23)n1 | binding | 1 µM | 95% |
| COc1cnc(Nc2cccc(S(N)(=O)=O)c2)nc1N1CCN(c2ccccc2)C(=O)C1 | binding, competition with immobilised ligand | 1 µM | 91% |
| C[C@@H]1CCN(c2nccc(-c3cnn4ncccc34)n2)C1 | binding | 1 µM | 92% |
| CCN1CCN(Cc2ccc(C(=O)Nc3ccc(C)c(Oc4ccc5c(c4)CC(=O)N5)c3)cc2C(F)(F)F)CC1 | binding, competition with immobilised ligand | 1 µM | 100% |
| Nc1c(C(=O)NCc2ccc(C(=O)NCCCC3CCCCC3)cc2)cnn1-c1ccccc1 | cell-free assay, competition with immobilised ligand | 0.1 µM | 100% |
| F[C@@H]1CCN(c2nccc(-c3cnn4ncccc34)n2)C1 | binding | 1 µM | 90% |
| Cc1cc(C)c(-n2ccn3nc(-c4cccnc4)cc23)cc1NC(=O)c1cc(C#N)cc(S(F)(F)(F)(F)F)c1 | cell-free assay, competition with immobilised ligand | 0.1 µM | 95.6% |
| O=C(NCCCN1CCOCC1)c1ccc(Nc2nccc(-c3cc4ccccc4s3)n2)cc1 | binding, competition with immobilised ligand | 1 µM | 5.8% |
